# Shown are actives, neighbours in structure and some others; about 3% of the full set was active somewhere.
# HTR1E agonist: agonists of human 5-HT1E serotonin receptor | P28566 | CHO 5-HT1E Ga15 NFAT-bla reporter, FRET; 0% DMSO wells, 100% control agonist wells | 65,000 compounds, 0.69% hits | activation, % at 6 µM;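 active = activation above a set limit, the screen-wide mean activation plus 3 SD, cut at about 8.5% in these data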;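 note: 100% = positive control agonist at 1 µM giving full maximal response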
# 5-HT1A blocker: 5-HT1a (human) receptor antagonism | P08908 | CHO 5-HT1a Ga15 NFAT-bla reporter, antagonist mode | inhibition, % at 10 µM | 62,000 compounds, 0.68% hits | AID 612;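 active = inhibition above the mean of all tested compounds plus 3 SD, cut at about 43% in these data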;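 note: receptor stimulated by 5-CT agonist at 100 nM near EC80; beta-lactamase reporter measured by ratiometric fluorescence of a cleavable substrate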
# S1P3 ag: S1P3 (human) receptor agonism; S1P3 NFAT-BLA reporter cells, FRET ratio; relative to 1 µM S1P, basal subtracted; Q99500; activation, % at 4.5 µM; 60,000 compounds, 0.1% hits;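 active = activation above the screen-wide mean plus 3 SD, cut at about 4.5% in these data, passing the limit was not always enough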
#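 Assay system: CHO cells stably expressing human S1P3, Gα16 and NFAT-β-lactamase reporter. Timing: overnight plating, 4 h compound 37 °C, 2 h substrate RT. Signal: β-lactamase FRET emission ratio 460/535 nm. Measure: percent activation versus median 1 µM S1P response, basal-subtracted, per plate. Repeats: primary screen single test, confirmation screen in triplicate.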
# S1P1 ag-PAM: agonists and agonism potentiators of human S1P1 receptor. 56,000 compounds, 0.57% hits. activation, % at 9.5 µM. AID 449. S1P1 CRE-bla cells, forskolin, beta-lactamase FRET, potentiator mode; S1P1 agonist co-added at EC20, 2 nM; 100% = saturating reference agonist, 0% = basal;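 active = activation above a cutoff set at the mean activation of all tested compounds plus 3 SD, cut at about 54% in these data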;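 note: forskolin at 4 µM as EC80 and the EC20 agonist is SEW2871; 100% = SEW2871 at its EC100 plus forskolin at EC80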
# Target sequence (P21453 whole entry, looked up): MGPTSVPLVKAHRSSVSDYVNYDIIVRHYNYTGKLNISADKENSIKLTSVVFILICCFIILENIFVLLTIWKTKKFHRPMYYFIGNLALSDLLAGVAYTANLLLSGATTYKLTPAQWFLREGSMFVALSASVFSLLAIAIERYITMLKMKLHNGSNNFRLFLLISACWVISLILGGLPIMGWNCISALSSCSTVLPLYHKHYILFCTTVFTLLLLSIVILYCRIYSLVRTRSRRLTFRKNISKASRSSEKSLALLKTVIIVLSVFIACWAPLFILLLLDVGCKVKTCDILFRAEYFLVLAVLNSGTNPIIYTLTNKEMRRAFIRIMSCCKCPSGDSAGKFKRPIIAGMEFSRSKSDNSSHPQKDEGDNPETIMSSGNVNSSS
# 5HT1E antag: 5-HT1E (human) receptor antagonism; P28566; CHO 5-HT1E Ga15 NFAT-bla reporter, FRET, antagonist; inhibition, % at 6 µM; 65,000 compounds, 0.99% hits; AID 571;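 active = inhibition above a set limit, the mean inhibition across every tested compound plus 3 SD, cut at about 29% in these data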;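 note: signal is the 460 over 535 nm emission ratio of beta-lactamase substrate; 0% = agonist plus DMSO wells and 100% = wells without agonist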
# HTR1A agonist: 5-HT1a (human) receptor agonism; P08908; CHO 5-HT1a Ga15 NFAT-bla reporter, FRET ratio; 0% basal, 100% maximal reference agonist; activation, % at 10 µM; 65,000 compounds, 0.56% hits;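 active = activation above the screen-wide mean activation plus 3 SD, cut at about 19% in these data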;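 note: 0% = DMSO wells and 100% = 5-CT at EC100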
# * hit, by the source's call; . = no result shown.
SMILES,HTR1E agonist,5-HT1A blocker,S1P3 ag,S1P1 ag-PAM,5HT1E antag,HTR1A agonist
Cc1cccc(N2CCN(CCNC(=O)c3cc4c(s3)CS(=O)(=O)C4)CC2)c1C,12.8*,41.6,.,.,-5.4,36.5*
COc1ccccc1C(=O)NC(=Nc1nc2ccccc2o1)NC(=O)c1ccccc1OC,-0.2,.,-2.4,-15.0,40.7*,-0.5
O=C(CCC1CCCC1)N1CCN(C(=O)c2cccnc2)CC1,-0.4,5.1,-0.4,-5.4,1.2,-1.3
CCOc1ccccc1NC(=O)CSc1nccn1-c1ccccc1,0.6,11.0,-1.4,-5.9,8.2,0.1
CC1CCc2nn(CC(=O)NC3CCCC3)cc2C1 (configuration not stated),0.1,-12.6,0.3,-6.6,-8.2,40.0*
C=CCOn1c(=O)c(=O)n(OCc2ccccc2)c2ccccc21,2.8,-12.8,-0.3,5.0,-6.5,-1.2
Cc1cnc(C(=O)Nc2ccccc2-c2ccc(C)o2)cn1,-0.7,-0.5,.,.,-10.5,0.7
COCCOC(=O)c1[nH]c2c(c1C)C(=O)CC(c1ccccc1)C2 (configuration not stated),-0.7,35.8,.,.,66.7*,0.6
CCn1c(SCC(=O)O)nc2sc3c(c2c1=O)CCC3,0.4,.,-2.4,-4.0,-7.4,-0.1
CC(C)CNc1nc2c(c(=O)n(C)c(=O)n2C)n1Cc1cccc(Br)c1,-0.1,.,-3.9,-12.1,-10.7,-0.8
COc1ccc(-c2cc(CCCC(=O)NCCc3ccc(OC)cc3OC)no2)cc1,11.5*,14.1,0.2,18.1,6.3,-1.2
CCCC(=O)Nc1ccc2oc(-c3ccc(OC)c(Br)c3)nc2c1,0.3,-9.5,-0.5,98.1*,6.2,0.6
O=C(O)C1CCCCC1C(=O)N1CC=C(c2ccccc2)CC1 (configuration not stated),21.5*,3.1,-0.6,11.9,2.6,5.9
CC(C)(C)Nc1nc(SCc2ccccc2)nc(N2CCOCC2)n1,-0.2,-5.5,2.1,-69.0,6.2,0.0
CN(C)c1nc(N)nc(CSc2n[nH]c(-c3ccccc3)n2)n1,0.2,-15.1,2.0,-57.0,29.7*,-1.6
Cc1ccc(-c2nc(NC(=O)CSc3nnnn3-c3ccccc3)ns2)cc1,0.0,49.9*,-1.0,-62.0,-14.5,2.1
O=C(NCCCN1CCCC1=O)c1cccc(C(F)(F)F)c1,0.7,-0.5,-0.4,-22.0,-8.7,2.2
Cc1cc(C(=O)CSc2nc(N)cc(N)n2)c(C)n1CCc1ccc(F)cc1,-0.1,-10.3,0.0,30.8,3.9,2.6
CCOc1cccc2cc(-c3csc(NC(=O)CCC(=O)N4CCN(C)CC4)n3)c(=O)oc12,-0.8,-0.6,-1.2,-0.8,3.4,-0.4
N#Cc1nc(-c2ccc(OCc3ccccc3)cc2)oc1NCc1cccnc1,-0.1,-6.5,-1.2,59.8*,14.2,0.8
O=C(CCN1C(=O)c2ccccc2C1=O)N1CCC(c2ccccc2)C1 (configuration not stated),0.7,-6.4,0.6,.,-4.6,31.5*
Cc1cc(C)n(-c2nc3c(c(=O)[nH]c(=O)n3C)n2C(C)C)n1,0.7,-1.1,-0.2,4.0,-0.3,-0.2
CC1CN(CCC(=O)Nc2ccc3c(c2)OCO3)CC(C)O1 (configuration not stated),0.7,-10.8,.,.,-3.3,1.1
C=CCn1c(O)c(C2=c3ccccc3=NC2=O)sc1=Nc1ccc(O)cc1,0.4,55.0*,-1.0,9.8,11.7,-9.6
CCOc1ccc(OCC)c(NC(=O)C2C3C=CC(O3)C2C(=O)NCc2ccco2)c1 (configuration not stated),-0.1,-2.8,0.5,-13.1,8.7,-0.3
SMILES,HTR1E agonist,5-HT1A blocker,S1P3 ag,S1P1 ag-PAM,5HT1E antag,HTR1A agonist
COc1ccc(-c2[nH]ncc2-c2ccc3c(c2)OCCO3)c(O)c1,-0.3,44.4*,-1.1,91.2*,16.1,-3.0
COc1cc(C)c(Cl)cc1S(=O)(=O)NCC1CCCO1 (configuration not stated),0.3,1.3,-0.6,-9.0,-8.6,3.1
CN1CCN(c2ccccc2NC(=O)c2ccc(Br)o2)CC1,13.4*,16.5,-1.0,-4.9,8.2,1.7
CCN(CC(N)=O)S(=O)(=O)c1ccc(Br)cc1,-1.0,6.8,-1.5,4.3,0.4,0.3
CCOC(=O)c1c(C)[nH]c(C(=O)COC(=O)c2oc3ccc(OC)cc3c2C)c1C,35.0*,-4.9,0.5,9.1,-7.7,-2.0
COc1cc2c(cc1OC)C(C(=O)Nc1ccc3c(c1)OCCO3)C(c1cccnc1)N(C)C2=O (configuration not stated),-2.1,8.4,.,.,20.0,-2.3
COc1ccccc1N1CCN(CC(=O)Nc2cc(F)ccc2C)CC1,-0.7,43.3*,.,.,-9.5,0.1
COCc1cc(C)nc(SCC(=O)Nc2cccc3cccnc23)c1C#N,-0.4,0.8,0.6,-17.5,42.1*,6.0
Cc1nn(-c2ccccc2)c(Cl)c1C(=O)N1CCN(c2ncnc3c2cnn3-c2ccccc2)CC1,-0.6,62.9*,-0.8,28.0,56.2*,-0.4
Cc1ccc(C2CC(C(F)(F)F)n3ncc(C(=O)NCc4ccco4)c3N2)cc1 (configuration not stated),-0.9,-1.4,-1.3,10.5,-1.1,-4.0
c1ccc(CCNc2c3c(nc4ncnn24)CCC3)cc1,-0.2,2.7,-1.7,18.5,3.3,1.0
c1cn(CC2(Cn3ccnc3)COC2)cn1,-0.1,-8.5,-0.8,-4.8,-0.7,-1.0
O=C(NC1=NCCS1)c1cc(-c2ccccc2)nn1-c1ccccc1,0.7,2.1,10.7*,52.3,-21.6,0.4
CNc1nc(SCc2ccccc2)nc(N2CCOCC2)n1,0.1,-0.4,0.3,-32.2,33.1*,-6.7
c1ccc(-c2cc3c(ccc4nonc43)nn2)cc1,-0.1,-5.0,-1.2,-26.3,-6.3,-0.9
CCOc1ccc(-c2[nH]ncc2-c2ccc(OC)c(OC)c2)c(O)c1,0.1,18.2,-1.2,-25.6,27.2,0.0
COC(=O)c1ccccc1S(=O)(=O)Nc1ccc(OC)nc1,0.1,-7.2,0.8,-0.4,5.3,-0.1
Nc1nnnn1/N=C/C=C/c1ccccc1,-1.4,1.5,-0.8,15.3,7.1,6.9

# Screening results as filed in PubChem.
